Measured values published in ChEMBL document CHEMBL1649475, “In vivo pharmacodynamic profile of tigecycline against phenotypically diverse Escherichia coli and Klebsiella pneumoniae isolates” (Antimicrob Agents Chemother, 2009).
Values after ≈ are worked out from the molar mass of the structure shown.

Columns and labels:
Format in all cases: functional
[1] = Ratio of fAUC to MIC in Escherichia coli isolate 120-infected ICR mouse at 50% maximal effective concentration
Method in brief: (§1)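 EI50, EI80 and the static exposure were read from fitted curves. Free AUC came from earlier mouse PK using concentration-dependent protein binding set at Cmax. MICs were run in triplicate by CLSI broth microdilution in Mueller-Hinton broth prepared <12 h before testing, or by Etest.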

[2] = Ratio of fAUC to MIC in extended-spectrum beta-lactamase producing Klebsiella pneumoniae isolate 320-infected ICR mouse at bacteriostatic concentration; method in brief: as §1
[3] = Ratio of fAUC to MIC in extended-spectrum beta-lactamase producing Escherichia coli isolate 315-infected ICR mouse at 80% maximal effective concentration; method in brief: as §1
Escherichia coli [4] = experiment: Antibacterial activity against Escherichia coli isolate 120 infected in ICR mouse assessed as change in bacterial load at 6.25 to 50 mg/kg, sc; conditions: dose mg/kg 6.25-50; route subcutaneous
Method in brief: (§2)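 Female CD-1/ICR mice (~25 g) were made neutropenic with intraperitoneal cyclophosphamide, 150 mg/kg 4 days and 100 mg/kg 1 day before inoculation. Isolates were grown on blood agar at 35°C for 18–24 h, and 0.1 ml of 10^7 CFU/ml was injected intramuscularly per thigh. At 2 h, tigecycline in saline was given sc as single or multiple doses of 3.125–50 mg/kg. Thighs were homogenized at 24 h and plated. Read-out was mean change in log10 CFU/ml versus 0-h controls, three mice per group.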

[5] = Ratio of fAUC to MIC in extended-spectrum beta-lactamase producing Escherichia coli isolate 322-infected ICR mouse at 80% maximal effective concentration; method in brief: as §1
[6] = Ratio of fAUC to MIC in Klebsiella pneumoniae isolate 134-infected ICR mouse at 50% maximal effective concentration; method in brief: as §1
Klebsiella pneumoniae [7] = experiment: Antibacterial activity against carbapenemase producing Klebsiella pneumoniae isolate 321 by broth microdilution method
Method in brief: (§3)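 Tigecycline MICs by broth microdilution per CLSI guidelines, run in triplicate. Mueller-Hinton broth was prepared fresh less than 12 h before testing.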

Klebsiella pneumoniae [8] = experiment: Antibacterial activity against extended-spectrum beta-lactamase producing Klebsiella pneumoniae isolate 320 infected in ICR mouse assessed as change in bacterial load at 6.25 to 50 mg/kg, sc; conditions: dose mg/kg 6.25-50; route subcutaneous; method in brief: as §2
[9] = Ratio of fAUC to MIC in Escherichia coli isolate 54-infected ICR mouse at bacteriostatic concentration; method in brief: as §1
[10] = Ratio of fAUC to MIC in Klebsiella pneumoniae isolate 135-infected ICR mouse at 50% maximal effective concentration; method in brief: as §1
[11] = Ratio of fAUC to MIC in Escherichia coli isolate 120-infected ICR mouse at 80% maximal effective concentration; method in brief: as §1
[12] = Ratio of fAUC to MIC in extended-spectrum beta-lactamase producing Escherichia coli isolate 322-infected ICR mouse at bacteriostatic concentration; method in brief: as §1
Escherichia coli [13] = experiment: Antibacterial activity against Escherichia coli isolate 120 by broth microdilution method; method in brief: as §3
Klebsiella pneumoniae [14] = experiment: Antibacterial activity against extended-spectrum beta-lactamase producing Klebsiella pneumoniae isolate 266 by broth microdilution method; method in brief: as §3
[15] = Ratio of fAUC to MIC in Escherichia coli isolate 54-infected ICR mouse at 50% maximal effective concentration; method in brief: as §1
[16] = Ratio of fAUC to MIC in extended-spectrum beta-lactamase producing Escherichia coli isolate 315-infected ICR mouse at bacteriostatic concentration; method in brief: as §1
[17] = Ratio of fAUC to MIC in extended-spectrum beta-lactamase producing Klebsiella pneumoniae isolate 266-infected ICR mouse at 50% maximal effective concentration; method in brief: as §1
Klebsiella pneumoniae [18] = experiment: Antibacterial activity against Klebsiella pneumoniae isolate 134 infected in ICR mouse assessed as change in bacterial load at 6.25 to 50 mg/kg, sc; conditions: dose mg/kg 6.25-50; route subcutaneous; method in brief: as §2
[19] = Ratio of fAUC to MIC in extended-spectrum beta-lactamase producing Escherichia coli isolate 315-infected ICR mouse at 50% maximal effective concentration; method in brief: as §1
[20] = Ratio of fAUC to MIC in extended-spectrum beta-lactamase producing Escherichia coli isolate 321-infected ICR mouse at 50% maximal effective concentration; method in brief: as §1
[21] = Ratio of fAUC to MIC in carbapenemase producing Klebsiella pneumoniae isolate 321-infected ICR mouse at 80% maximal effective concentration; method in brief: as §1
[22] = Ratio of fAUC to MIC in extended-spectrum beta-lactamase producing Escherichia coli isolate 321-infected ICR mouse at 80% maximal effective concentration; method in brief: as §1
Klebsiella pneumoniae [23] = experiment: Antibacterial activity against extended-spectrum beta-lactamase producing Klebsiella pneumoniae isolate 255 by broth microdilution method; method in brief: as §3
[24] = Ratio of fAUC to MIC in carbapenemase producing Klebsiella pneumoniae isolate 321-infected ICR mouse at 50% maximal effective concentration; method in brief: as §1
[25] = Ratio of fAUC to MIC in extended-spectrum beta-lactamase producing Escherichia coli isolate 321-infected ICR mouse at bacteriostatic concentration; method in brief: as §1
Escherichia coli [26] = experiment: Antibacterial activity against extended-spectrum beta-lactamase producing Escherichia coli isolate 322 infected in ICR mouse assessed as change in bacterial load at 6.25 to 50 mg/kg, sc; conditions: dose mg/kg 6.25-50; route subcutaneous; method in brief: as §2
[27] = Ratio of fAUC to MIC in extended-spectrum beta-lactamase producing Klebsiella pneumoniae isolate 320-infected ICR mouse at 50% maximal effective concentration; method in brief: as §1
Klebsiella pneumoniae [28] = experiment: Antibacterial activity against extended-spectrum beta-lactamase producing Klebsiella pneumoniae isolate 255 infected in ICR mouse assessed as change in bacterial load at 6.25 to 50 mg/kg, sc; conditions: dose mg/kg 6.25-50; route subcutaneous; method in brief: as §2
Escherichia coli [29] = experiment: Antibacterial activity against extended-spectrum beta-lactamase producing Escherichia coli isolate 315 by broth microdilution method; method in brief: as §3

Structure (SMILES): CN(C)c1cc(NC(=O)CNC(C)(C)C)c(O)c2c1C[C@H]1C[C@H]3[C@H](N(C)C)C(O)=C(C(N)=O)C(=O)[C@@]3(O)C(O)=C1C2=O [TIGECYCLINE]
- fAUC/MIC [1]: 3.7
- fAUC/MIC [2]: 3.09
- fAUC/MIC [3]: 4.46
- log10CFU/ml (Escherichia coli [4]): -2.3
- fAUC/MIC [5]: 10.6
- fAUC/MIC [6]: 5.91
- MIC (Klebsiella pneumoniae [7]): 0.5 µg/mL (≈ 0.854 µM)
- log10CFU/ml (Klebsiella pneumoniae [8]): -1.12
- fAUC/MIC [9]: 5.96
- fAUC/MIC [10]: 3.62
- fAUC/MIC [11]: 7.3
- fAUC/MIC [12]: 7.5
- MIC (Escherichia coli [13]): 0.125 µg/mL (≈ 0.213 µM)
- MIC (Klebsiella pneumoniae [14]): 0.5 µg/mL (≈ 0.854 µM)
- fAUC/MIC [15]: 5.19
- fAUC/MIC [16]: 3.88
- fAUC/MIC [17]: 5.37
- log10CFU/ml (Klebsiella pneumoniae [18]): -1.42
- fAUC/MIC [19]: 3.71
- fAUC/MIC [20]: 6.4
- fAUC/MIC [21]: 7.48
- fAUC/MIC [22]: 9.07
- MIC (Klebsiella pneumoniae [23]): 2 µg/mL (≈ 3.41 µM)
- fAUC/MIC [24]: 4.53
- fAUC/MIC [25]: 6.83
- log10CFU/ml (Escherichia coli [26]): -2.4
- fAUC/MIC [27]: 2.01
- log10CFU/ml (Klebsiella pneumoniae [28]): -3.15
- MIC (Escherichia coli [29]): 0.5 µg/mL (≈ 0.854 µM)
